Data published in ChEMBL document CHEMBL4819122, “Novel 4-(piperazin-1-yl)quinolin-2(1H)-one bearing thiazoles with antiproliferative activity through VEGFR-2-TK inhibition” (Bioorg Med Chem, 2021).

Legend:
[1] = tested on: NCI-H23; experiment: Cytotoxicity against human NCI-H23 assessed as growth inhibition at 10 uM by NCI protocol relative to control; format: functional; details: read-out: GI
Procedure, shortened: (§1)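 Run by NCI as a single-dose screen at 10 μM across the sixty-cell-line panel, which covers nine human tumour tissue types. The read-out is percent growth inhibition of treated cells relative to untreated cells.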

[2] = tested on: NCI-H460; experiment: Cytotoxicity against human NCI-H460 assessed as growth inhibition at 10 uM by NCI protocol relative to control; format: functional; details: read-out: GI; procedure, shortened: as §1
[3] = tested on: 786-0; experiment: Cytotoxicity against human 786-0 assessed as growth inhibition at 10 uM by NCI protocol relative to control; format: functional; details: read-out: GI; procedure, shortened: as §1
[4] = tested on: U-251; experiment: Cytotoxicity against human U251 assessed as growth inhibition at 10 uM by NCI protocol relative to control; format: functional; details: read-out: GI
Procedure, shortened: (§2)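 Run by the NCI under its standard protocol: one dose of 10 μM against a sixty-line panel from nine human tumour tissues. Result given as percent growth inhibition of treated cells relative to untreated cells.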

[5] = tested on: SW-620; experiment: Cytotoxicity against human SW-620 assessed as growth inhibition at 10 uM by NCI protocol relative to control; format: functional; details: read-out: GI; procedure, shortened: as §2
[6] = tested on: SF-268; experiment: Cytotoxicity against human SF-268 assessed as growth inhibition at 10 uM by NCI protocol relative to control; format: functional; details: read-out: GI; procedure, shortened: as §1
[7] = tested on: HL-60; experiment: Cytotoxicity against human HL60 assessed as growth inhibition at 10 uM by NCI protocol relative to control; format: functional; details: read-out: GI; procedure, shortened: as §1
[8] = tested on: DU-145; experiment: Cytotoxicity against human DU-145 assessed as growth inhibition at 10 uM by NCI protocol relative to control; format: functional; details: read-out: GI; procedure, shortened: as §1
[9] = tested on: UACC-257; experiment: Cytotoxicity against human UACC-257 assessed as growth inhibition at 10 uM by NCI protocol relative to control; format: functional; details: read-out: GI; procedure, shortened: as §2
[10] = tested on: MCF7; experiment: Cytotoxicity against human MCF7 assessed as growth inhibition at 10 uM by NCI protocol relative to control; format: functional; details: read-out: GI; procedure, shortened: as §1
[11] = tested on: MDA-MB-231; experiment: Cytotoxicity against human MDA-MB-231 assessed as growth inhibition at 10 uM by NCI protocol relative to control; format: functional; details: read-out: GI; procedure, shortened: as §1
[12] = tested on: HCC 2998; experiment: Cytotoxicity against human HCC-2998 assessed as growth inhibition at 10 uM by NCI protocol relative to control; format: functional; details: read-out: GI; procedure, shortened: as §1
[13] = tested on: T47D; experiment: Cytotoxicity against human T47D cells assessed as reduction in cell viability after 3 hrs by MTT assay
[14] = tested on: RPMI-8226; experiment: Cytotoxicity against human RPMI-8226 assessed as growth inhibition at 10 uM by NCI protocol relative to control; format: functional; details: read-out: GI; procedure, shortened: as §1
[15] = tested on: CCRF-CEM; experiment: Cytotoxicity against human CCRF-CEM assessed as growth inhibition at 10 uM by NCI protocol relative to control; format: functional; details: read-out: GI; procedure, shortened: as §1
[16] = tested on: SK-MEL-5; experiment: Cytotoxicity against human SK-MEL-5 assessed as growth inhibition at 10 uM by NCI protocol relative to control; format: functional; details: read-out: GI; procedure, shortened: as §1
[17] = tested on: A498; experiment: Cytotoxicity against human A498 assessed as growth inhibition at 10 uM by NCI protocol relative to control; format: functional; details: read-out: GI; procedure, shortened: as §1
[18] = tested on: MDA-MB-468; experiment: Cytotoxicity against human MDA-MB-468 assessed as growth inhibition at 10 uM by NCI protocol relative to control; format: functional; details: read-out: GI; procedure, shortened: as §1
[19] = tested on: K562; experiment: Cytotoxicity against human K-562 assessed as growth inhibition at 10 uM by NCI protocol relative to control; format: functional; details: read-out: GI; procedure, shortened: as §1
[20] = tested on: Malme-3M; experiment: Cytotoxicity against human MALME-3M assessed as growth inhibition at 10 uM by NCI protocol relative to control; format: functional; details: read-out: GI; procedure, shortened: as §1
[21] = tested on: UACC-62; experiment: Cytotoxicity against human UACC-62 assessed as growth inhibition at 10 uM by NCI protocol relative to control; format: functional; details: read-out: GI; procedure, shortened: as §2
[22] = tested on: SR; experiment: Cytotoxicity against human SR assessed as growth inhibition at 10 uM by NCI protocol relative to control; format: functional; details: read-out: GI; procedure, shortened: as §2
[23] = tested on: PC-3; experiment: Cytotoxicity against human PC3 assessed as growth inhibition at 10 uM by NCI protocol relative to control; format: functional; details: read-out: GI; procedure, shortened: as §1
[24] = tested on: ACHN; experiment: Cytotoxicity against human ACHN assessed as growth inhibition at 10 uM by NCI protocol relative to control; format: functional; details: read-out: GI; procedure, shortened: as §1
[25] = tested on: OVCAR-4; experiment: Cytotoxicity against human OVCAR-4 assessed as growth inhibition at 10 uM by NCI protocol relative to control; format: functional; details: read-out: GI; procedure, shortened: as §1
[26] = tested on: HOP-92; experiment: Cytotoxicity against human HOP-92 assessed as growth inhibition at 10 uM by NCI protocol relative to control; format: functional; details: read-out: GI; procedure, shortened: as §1
[27] = tested on: HT-29; experiment: Cytotoxicity against human HT29 assessed as growth inhibition at 10 uM by NCI protocol relative to control; format: functional; details: read-out: GI; procedure, shortened: as §1
[28] = tested on: NCI-H322M; experiment: Cytotoxicity against human NCI-H322M assessed as growth inhibition at 10 uM by NCI protocol relative to control; format: functional; details: read-out: GI; procedure, shortened: as §1
[29] = tested on: MOLT-4; experiment: Cytotoxicity against human MOLT-4 assessed as growth inhibition at 10 uM by NCI protocol relative to control; format: functional; details: read-out: GI; procedure, shortened: as §1
[30] = tested on: IGROV-1; experiment: Cytotoxicity against human IGROVI assessed as growth inhibition at 10 uM by NCI protocol relative to control; format: functional; details: read-out: GI; procedure, shortened: as §1
[31] = tested on: M14; experiment: Cytotoxicity against human M14 assessed as growth inhibition at 10 uM by NCI protocol relative to control; format: functional; details: read-out: GI; procedure, shortened: as §1
[32] = tested on: HCT-15; experiment: Cytotoxicity against human HCT-15 assessed as growth inhibition at 10 uM by NCI protocol relative to control; format: functional; details: read-out: GI; procedure, shortened: as §1
[33] = tested on: SF-295; experiment: Cytotoxicity against human SF-295 assessed as growth inhibition at 10 uM by NCI protocol relative to control; format: functional; details: read-out: GI; procedure, shortened: as §1
[34] = tested on: NCI/ADR-RES; experiment: Cytotoxicity against human NCl/ADR-RES assessed as growth inhibition at 10 uM by NCI protocol relative to control; format: functional; details: read-out: GI; procedure, shortened: as §1
[35] = tested on: T47D; experiment: Cytotoxicity against human T-47D assessed as growth inhibition at 10 uM by NCI protocol relative to control; format: functional; details: read-out: GI; procedure, shortened: as §2
[36] = tested on: NCI-H226; experiment: Cytotoxicity against human NCI-H226 assessed as growth inhibition at 10 uM by NCI protocol relative to control; format: functional; details: read-out: GI; procedure, shortened: as §1
[37] = tested on: RXF 393; experiment: Cytotoxicity against human RXF 393 assessed as growth inhibition at 10 uM by NCI protocol relative to control; format: functional; details: read-out: GI; procedure, shortened: as §1
[38] = tested on: LOX IMVI; experiment: Cytotoxicity against human LOX IMVI assessed as growth inhibition at 10 uM by NCI protocol relative to control; format: functional; details: read-out: GI; procedure, shortened: as §1
[39] = tested on: Hs-578T; experiment: Cytotoxicity against human HS 578T assessed as growth inhibition at 10 uM by NCI protocol relative to control; format: functional; details: read-out: GI; procedure, shortened: as §1
[40] = tested on: SK-MEL-28; experiment: Cytotoxicity against human SK-MEL-28 assessed as growth inhibition at 10 uM by NCI protocol relative to control; format: functional; details: read-out: GI; procedure, shortened: as §1
[41] = tested on: SK-MEL-2; experiment: Cytotoxicity against human SK-MEL-2 assessed as growth inhibition at 10 uM by NCI protocol relative to control; format: functional; details: read-out: GI; procedure, shortened: as §1
[42] = tested on: OVCAR-8; experiment: Cytotoxicity against human OVCAR-8 assessed as growth inhibition at 10 uM by NCI protocol relative to control; format: functional; details: read-out: GI; procedure, shortened: as §1

## Cc1ccc(-c2csc(NC(=O)CN3CCN(c4cc(=O)[nH]c5ccc(F)cc45)CC3)n2)cc1
[1]
  inhibition of growth at 10 µM: 21.6%
[2]
  inhibition of growth at 10 µM: 21.4%
[3]
  inhibition of growth at 10 µM: 25.6%
[4]
  inhibition of growth at 10 µM: 44.4%
[5]
  inhibition of growth at 10 µM: 37%
[6]
  inhibition of growth at 10 µM: 14.5%
[7]
  inhibition of growth at 10 µM: 40.6%
[8]
  inhibition of growth at 10 µM: 47.4%
[9]
  inhibition of growth at 10 µM: 37.5%
[10]
  inhibition of growth at 10 µM: 33.5%
[11]
  inhibition of growth at 10 µM: 19%
[12]
  inhibition of growth at 10 µM: 34.1%
[13]
  IC50: 8.41 µM
[14]
  inhibition of growth at 10 µM: 51.1%
[15]
  inhibition of growth at 10 µM: 47%
[16]
  inhibition of growth at 10 µM: 44%
[17]
  inhibition of growth at 10 µM: 56.6%
[18]
  inhibition of growth at 10 µM: 41.5%
[19]
  inhibition of growth at 10 µM: 42.4%
[20]
  inhibition of growth at 10 µM: 43.5%
[21]
  inhibition of growth at 10 µM: 33.9%
[22]
  inhibition of growth at 10 µM: 47.5%
[23]
  inhibition of growth at 10 µM: 55.9%
[24]
  inhibition of growth at 10 µM: 44.1%
[25]
  inhibition of growth at 10 µM: 30.6%
[26]
  inhibition of growth at 10 µM: 39.7%
[27]
  inhibition of growth at 10 µM: 21.5%
[28]
  inhibition of growth at 10 µM: 18.9%
[29]
  inhibition of growth at 10 µM: 53.2%
[30]
  inhibition of growth at 10 µM: 52.6%
[31]
  inhibition of growth at 10 µM: 27.5%
[32]
  inhibition of growth at 10 µM: 37.1%
[33]
  inhibition of growth at 10 µM: 20.3%
[34]
  inhibition of growth at 10 µM: 38.4%
[35]
  inhibition of growth at 10 µM: 74.3%
[36]
  inhibition of growth at 10 µM: 11.7%
[37]
  inhibition of growth at 10 µM: 27%
[38]
  inhibition of growth at 10 µM: 23.9%
[39]
  inhibition of growth at 10 µM: 41.4%
[40]
  inhibition of growth at 10 µM: 17.8%
[41]
  inhibition of growth at 10 µM: 10.2%
[42]
  inhibition of growth at 10 µM: 23.2%
